Screens from PubChem BioAssay.
Shown are actives, neighbours in structure and some others; about 4.7% of the full set was active somewhere.
MT1-MMP act inh: blockers of MT1-MMP proenzyme processing, primary screen, HT1080 RFP-PRO-GFP cells, GFP/RFP fluorescence; AID 651647, 2012; Matrix metalloproteinase-14 (Homo sapiens), P50281; GFP/RFP ratio fluorescence, overnight; percent of plate control window, DMSO zero; hit rate 0.061% among 360,000; GFP/RFP ratio change, % at 20 µM;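 active = GFP/RFP ratio change of at least 30% with cell ATP level not reduced by more than half and red fluorescence within 50% of control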
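Assay system – RFP-PRO-GFP reporter HT1080 cells · Compound dosing – single dose of 20 µM compound, 1% DMSO final · Incubation – overnight compound exposure at 37 °C · Measure – GFP/RFP fluorescence ratio · Benchmarks – DMSO wells and RFP-L50D-GFP cells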
ADAM17 inh: ADAM17 inhibitors, primary screen, biochemical, QFRET; Disintegrin and metalloproteinase domain-containing protein 17 (Homo sapiens), P78536; AID 720648, 2013; hit rate 0.83% among 370,000; recombinant ADAM17, EDANS/DABCYL FRET peptide cleavage; inhibition, % at 6.95 µM;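 active = inhibition above the mean of compounds lying between control limits plus 3 SD, set per campaign, cut at about 8.5% in these data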
GRIN3A LBD mod: binders of NR3A ligand-binding domain, primary screen, biophysical, differential scanning fluorimetry, uHTS; NR3A LBD differential scanning fluorimetry, Tm shift; 0% = protein alone, 100% = glycine-bound protein; hit rate 2.5% among 340,000; Tm shift relative to glycine control, % at 25 µM; AID 1259313, 2017; Glutamate receptor ionotropic, NMDA 3A (GRIN3A) ligand-binding domain;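 active = melting temperature shift of at least 10% of the positive control shift, at one fixed dose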
MPTP block: mitochondrial permeability transition pore inhibitors, primary screen, biochemical, isolated mouse mitochondria, absorbance; Ca2+ swelling absorbance, 30 min; hit rate 1.4% among 360,000; inhibition, % at 10 µM; AID 602449, 2012;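 active = inhibition of 50% or more, scaled per plate between neutral and stimulator controls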
SKN-1 inh: suppressors of acrylamide-induced Pgst-4::GFP reporter in worms, primary screen, SKN-1 inhibitor project, whole organism, uHTS, GFP/RFP fluorescence ratio, strain VP596. hit rate 0.49% among 360,000. C. elegans VP596 Pgst-4::GFP/RFP ratio, 24 h. inhibition, % at 21.8 µM. AID 624304, 2012;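 active = interference check ratio from 0.5 to 1.5 plus GFP to RFP signal ratio inhibition reaching or exceeding a fixed threshold, cut at about 30% in these data, passing the limit was not always enough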
ADAM10 inh: human ADAM10 inhibitors, primary screen, biochemical, QFRET, HTS | Disintegrin and metalloproteinase domain-containing protein 10 (Homo sapiens), O14672 | recombinant ADAM10, EDANS/DABCYL FRET peptide cleavage, 3 h | inhibition, % at 7 µM | hit rate 0.62% among 370,000;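 active = inhibition above a per-campaign cutoff equal to the mean of compounds falling between control-based bounds plus 3 SD, cut at about 20% in these data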
Target sequence (O14672 214-748 limits assumed): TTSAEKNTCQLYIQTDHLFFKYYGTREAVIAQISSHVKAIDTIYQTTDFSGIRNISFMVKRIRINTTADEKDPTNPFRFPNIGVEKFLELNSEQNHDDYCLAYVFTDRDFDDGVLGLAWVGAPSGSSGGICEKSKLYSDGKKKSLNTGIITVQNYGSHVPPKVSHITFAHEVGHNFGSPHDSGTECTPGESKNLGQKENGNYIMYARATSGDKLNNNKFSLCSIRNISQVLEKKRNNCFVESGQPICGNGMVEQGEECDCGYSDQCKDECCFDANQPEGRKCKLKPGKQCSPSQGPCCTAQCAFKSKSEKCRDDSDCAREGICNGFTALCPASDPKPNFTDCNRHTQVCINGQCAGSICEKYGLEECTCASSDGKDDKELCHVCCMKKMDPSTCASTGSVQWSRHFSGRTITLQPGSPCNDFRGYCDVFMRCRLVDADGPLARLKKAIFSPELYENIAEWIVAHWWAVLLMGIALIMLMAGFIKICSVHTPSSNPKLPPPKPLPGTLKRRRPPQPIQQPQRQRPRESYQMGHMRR
Rh123 counter: fluorescence retest of MPTP screen hits in isolated mitochondria, single concentration. membrane potential, Rhodamine 123 fluorescence. AID 624504, 2012. inhibition, % at 10 µM. hit rate 78% among 5,000. shares compounds with MPTP block; in the data active = inhibition above about 22%
MPTP abs DR: mitochondrial permeability transition pore inhibitors, dose response, biochemical, absorbance, uHTS hits; hit rate 58% among 780; shares compounds with MPTP block; IC50, µM; isolated mitochondria swelling; in the data active = IC50 below about 20 µM
MPTP counter DR: fluorescent counter-screen in isolated mitochondria, dose response, counter-screen for MPTP inhibitor project, biochemical, fluorescence, uHTS hits; hit rate 49% among 780; isolated mitochondria counterscreen, fluorescence read-out; IC50, µM; shares compounds with MPTP block; in the data active = IC50 below about 80 µM
Large screens that a line does not name were inactive (follow-up assays come after a bar, where shown).

COc1ccc(NC(=O)CN(C)C(=O)/C=C/c2cn(-c3ccccc3)nc2-c2cccs2)cc1	none
CC(C)(C)C1CCC(OCC(O)CN2CCN(c3ccccc3)CC2)CC1 (configuration not stated)	MPTP block 84.9 | Rh123 counter inactive | MPTP abs DR inactive | MPTP counter DR inactive
CCCc1[nH]c2ccc(C#N)cc2c1CCC	MPTP block 69 | Rh123 counter 86
Cc1ccc(CSc2nc3c(c(N(C)C)n2)CCCC3)cc1	none
N#C/C(=C/c1cn(-c2ccccc2)nc1-c1cccc(OCc2ccc(F)cc2)c1)C(=O)NCCCn1ccnc1	MPTP block 54.1 | Rh123 counter inactive | MPTP abs DR inactive | MPTP counter DR inactive
NCC12CC3CC(C1)CC(CN)(C3)C2	none
CCCc1c(-c2cccc(Cl)c2)ncn1Cc1cccc(-c2ccccc2)c1	none (no result: GRIN3A LBD mod)
O=C(NCCCSc1ccccc1)c1cc(Cl)ccc1O	GRIN3A LBD mod 11.8, MPTP block 81.7 | Rh123 counter 83.4
CCOc1cc(N2CCOCC2)c(OCC)cc1NC(=O)Cn1cnc2c(=O)n(C)c(=O)n(C)c21	none
COc1ccc2sc(N(CCCN(C)C)C(=O)c3ccc(S(=O)(=O)N(C)Cc4ccccc4)cc3)nc2c1	MPTP block 78 | Rh123 counter inactive | MPTP abs DR 8.1
COc1ccc(-c2nn(-c3ccccc3)cc2/C=N/Nc2cccc(C(=O)O)c2)cc1	none
Cc1cc(=O)cc(C)n1-c1ccc(O)cc1	none
COC(=O)c1ccc(NC(=O)Nc2ccccc2F)cc1	MPTP block 54.4 | Rh123 counter 83.9
COc1ccc(NS(=O)(=O)c2ccc(N3CCOCC3)c(NC(=O)c3ccc(F)cc3)c2)cc1	MPTP block 73 | Rh123 counter inactive | MPTP abs DR inactive | MPTP counter DR inactive
CCCCNS(=O)(=O)c1ccc2nc(SCC(=O)Nc3sccc3C#N)[nH]c2c1	ADAM17 inh 12.7, GRIN3A LBD mod 14.4, MPTP block 79.4, ADAM10 inh 20.1 | Rh123 counter inactive | MPTP abs DR 11.2 | MPTP counter DR <2.5
Cc1ccc(S(=O)(=O)NC(C)(C)CSc2nnc(Nc3ccccc3)s2)cc1	MPTP block 65 | Rh123 counter 66
CC(C)(C)NS(=O)(=O)c1ccc(NS(=O)(=O)c2ccc(F)cc2)cc1	none
COc1ccc(NC(=O)C(C)N2C(=O)c3ccccc3C2=O)c(OC)c1 (configuration not stated)	none
Cc1ccc(/C=C2\SC(=S)N(/N=C/c3cc([N+](=O)[O-])ccc3O)C2=O)o1	MPTP block 72.2 (no result: ADAM17 inh, ADAM10 inh) | Rh123 counter inactive
CC(C(=O)Nc1ccc(OCc2ccccc2)cc1)N1CCCC1 (configuration not stated)	none
Cc1ccc(C2C(C#N)=C(N)SC(N)=C2C#N)c(C)c1	MPTP block 53 (no result: ADAM17 inh, ADAM10 inh) | Rh123 counter 64
CC(=O)c1cccc(NC(=S)N2CCC(Cc3ccccc3)CC2)c1	none
C1CCC(C(CC2CCCCN2)C2CCCCC2)CC1 (configuration not stated)	MPTP block 81.5 | Rh123 counter inactive
Cc1cccc(S(=O)(=O)c2c(N)n(/N=C/c3ccccc3)c3nc4ccccc4nc23)c1	none
O=C(CN1CCN(Cc2ccc(Cl)cc2)C1=O)NCCCN1CCN(c2ccc(F)cc2)CC1	MPTP block 69 | Rh123 counter inactive | MPTP abs DR 11 | MPTP counter DR 12
COC(=O)CN1C(c2ccc(OC)cc2)=Nc2ccc(Cl)cc2C1c1ccccc1 (configuration not stated)	none
c1ccc(-c2ccc(OCCCNC3CCCC3)cc2)cc1	MPTP block 88, SKN-1 inh 55 | Rh123 counter inactive | MPTP abs DR 5.2 | MPTP counter DR 46
COc1ccccc1NC(=S)NNC(=O)c1ccc(O)cc1	none
O=C(NCCNc1ccc(Cl)cc1[N+](=O)[O-])c1ccccc1F	none
N#Cc1cc(C(=O)c2cc(Br)ccc2O)cn(Cc2ccccc2)c1=O	MPTP block 51.7 | Rh123 counter 77.3
CC(C)(C)c1ccc(C(=O)OC/C(O)=C(\C#N)c2nc3ccccc3s2)cc1	GRIN3A LBD mod 17.5, MPTP block 97.2 | Rh123 counter 70.2
Cc1ccc(C(=O)Nc2ccccc2Sc2ccccc2)cc1	none
Cc1nc2ccc3nc(NC(=O)c4ccco4)sc3c2s1	none
N#C/C(=N\Nc1ccc(Cl)cc1)C(=O)c1ccccc1	MPTP block 95.9 | Rh123 counter 82.9
CC1CCCC(NC(=O)c2ccc3c(c2)NC(=O)CS3)C1C (configuration not stated)	none
Fc1ccc2[nH]c3c(N4CCN(c5ccccc5)CC4)ncnc3c2c1	MPTP block 98 | Rh123 counter 112
CCCNC(=O)CN(C)S(=O)(=O)c1ccc(F)cc1	none
O=C(/C=C/c1cn(CC(O)CN2CCCCCC2)c2ccccc12)c1cccs1 (configuration not stated)	MPTP block 80 | Rh123 counter inactive
O=c1oc2ccccc2c(NCc2ccccc2)c1[N+](=O)[O-]	none
CN1CCN(c2nc(-c3ccccc3)c3cc(Cl)ccc3n2)CC1	MPTP block 62.8 | Rh123 counter inactive | MPTP abs DR 17 | MPTP counter DR 76.8
O=C(/C=C/c1ccc(Cl)cc1)NC(=S)Nc1ccccc1C(=O)O	none
Cc1cc(Cl)cc(Cl)c1CNc1c([N+](=O)[O-])c(=O)oc2ccccc12	MPTP block 90.3 | Rh123 counter 96.0
Cc1ccccc1S(=O)(=O)N1[C@@H](c2ccccc2)C(C(=O)O)=CC[C@H]1c1ccc(Cl)cc1	none
Cc1cc(C)nc(SCC(=O)N/N=C\C(Br)=C\c2ccccc2)n1	MPTP block 71 | Rh123 counter 66
